# Rows were chosen to be rich in hits. Some 3% of all compounds tested hit in one or more screens of this group.
# M4 antag = human M4 muscarinic receptor antagonists, primary screen, CHO cells, Fluo-8 calcium fluorescence; CHO-hM4 cells, ACh EC80; inhibition, % at 3 µM; 360,000 tested, 0.73% active;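 active = inhibition above its plate's cutoff, the mean inhibition of sample wells plus 3 SD, cut at about 27% in these data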;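 note: 0% = acetylcholine EC80 with DMSO and 100% = DMSO without agonist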
# Target sequence (P08173 whole entry, looked up): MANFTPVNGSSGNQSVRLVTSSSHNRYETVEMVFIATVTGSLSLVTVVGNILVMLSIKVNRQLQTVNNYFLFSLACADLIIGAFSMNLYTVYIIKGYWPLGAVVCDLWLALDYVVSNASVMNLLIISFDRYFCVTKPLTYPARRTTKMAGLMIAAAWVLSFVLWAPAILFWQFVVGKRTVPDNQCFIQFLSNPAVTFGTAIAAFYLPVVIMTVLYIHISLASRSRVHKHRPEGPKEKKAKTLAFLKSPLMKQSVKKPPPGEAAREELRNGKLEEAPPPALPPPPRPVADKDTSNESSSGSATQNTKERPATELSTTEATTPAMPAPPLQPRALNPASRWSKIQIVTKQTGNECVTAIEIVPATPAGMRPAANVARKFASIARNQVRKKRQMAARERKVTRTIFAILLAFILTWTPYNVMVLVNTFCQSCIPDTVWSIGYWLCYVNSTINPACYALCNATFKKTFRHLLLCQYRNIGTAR
# CHRM4 PAM = human M4 muscarinic receptor positive allosteric modulators, primary screen, CHO-K1 cells, Fluo-8 calcium fluorescence | Muscarinic acetylcholine receptor M4 (Homo sapiens), P08173 | CHO-K1 hM4/Gqi5, ACh EC20; 0% = ACh EC20, 100% = maximal ACh | activation, % at 3 µM | 360,000 tested, 0.4% active;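 active = activation above its plate's cutoff, the mean activation of sample wells plus 3 SD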
# TAAR1 ag = human TAAR1 agonists, primary screen, Fluo-8 calcium fluorescence, CHO RD-HGA16 cells; Trace amine-associated receptor 1 (Homo sapiens), Q96RJ0; vehicle wells 0%, saturating PEA agonist 100%; activation, % at 3 µM; 360,000 tested, 0.99% active; AID 624467, 2012;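 active = activation above the mean activation of all test compounds in the run plus 3 SD, cut at about 38% in these data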
#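 System: CHO-derived RD-HGA16 cells with stable Gα16 and human TAAR1 / Times: 17-24 h plating, Fluo-8 75 min 37 °C, 30 min RT / Technique: calcium-sensitive Fluo-8 signal, excitation 470-495, emission 515-575 nm / Measure: % activation relative to PEA EC100 response / Benchmarks: DMSO and PEA EC100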
# CHRM4 agonist = human M4 muscarinic receptor agonists, primary screen, CHO-K1 cells, Fluo-8 calcium fluorescence. CHO-K1 hM4/Gqi5; vehicle 0%, full acetylcholine response 100%. activation, % at 3 µM. 360,000 tested, 0.14% active. Muscarinic acetylcholine receptor M4 (Homo sapiens), P08173. AID 624127, 2012;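 active = activation above the run mean over all test wells plus 3 SD, cut at about 32% in these data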;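 note: peak over basal fluorescence ratio per well then scaled between controls; 0% = DMSO wells and 100% = acetylcholine at EC100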
# TAAR1 antag = human TAAR1 antagonists, primary screen, Fluo-8 calcium fluorescence, CHO RD-HGA16 cells; Trace amine-associated receptor 1 (Homo sapiens), Q96RJ0; antagonist; inhibition, % at 3 µM; 360,000 tested, 1.5% active;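 active = inhibition above a per-plate cutoff, the mean inhibition of test compounds on that plate plus 3 SD, cut at about 49% in these data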;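 note: 0% = DMSO plus EC80 beta-PEA response and 100% = DMSO alone without agonist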
#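 Assay system: RD-HGA16 CHO cells with stable hTAAR1 and Gα16 / Reagent: EC80 β-phenethylamine stimulus / Doses: 3 µM, single point / Timing: dye loading 75 min at 37 °C, then 30 min room temperature / Measured by: Fluo-8 intracellular calcium dye fluorescence, real-time kinetic reads / Controls: vehicle wells and EC80 agonist wells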
# TAAR1 nonsel count = nonselective antagonists in TAAR1 counter-screen cells, counter-screen for hTAAR1 antagonist project, cell-based, fluorescence, calcium. counterscreen cell line, antagonist mode. inhibition, % at 3 µM. shares compounds with TAAR1 antag. 2,400 tested, 77% active; in the data active = inhibition above about 22%;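 note: CHO-Ga16 host cells stimulated with ATP at an EC80 level; 0% = agonist EC80 plus vehicle and 100% = vehicle without agonist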
# TAAR1 antag conf = human TAAR1 antagonists, retest of hits, confirmation, cell-based, fluorescence | TAAR1-expressing cells, fluorescence antagonist read-out | inhibition, % at 3 µM | 2,400 tested, 40% active | shares compounds with TAAR1 antag; in the data active = inhibition above about 49%;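 note: CHO-Ga16 host cells challenged with agonist PEA near its EC80; 0% = agonist at EC80 plus vehicle and 100% = vehicle with no agonist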
# Ga16 nonsel ag = calcium activation in Ga16-expressing cells, counter-screen for TAAR1 antagonist project, cell-based, fluorescence | shares compounds with TAAR1 antag | agonist counterscreen | activation, % at 3 µM | 2,400 tested, 18% active | AID 651953, 2012; in the data active = activation above about 12%;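 note: 0% = vehicle wells and 100% = saturating stimulus response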
# TAAR1 ag count = TAAR1 activation by candidate antagonists – cell-based, fluorescence, counter-screen for TAAR1 antagonist project. shares compounds with TAAR1 antag. hTAAR1 cell line, agonist mode. activation, % at 3 µM. 2,400 tested, 2% active. AID 651955, 2012; in the data active = activation above about 37%;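 note: CHO cells stably expressing TAAR1 with calcium dye readout; 0% = DMSO vehicle and 100% = full agonist response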
# Active calls of the source: *; . = no result shown.
SMILES,M4 antag,CHRM4 PAM,TAAR1 ag,CHRM4 agonist,TAAR1 antag,TAAR1 nonsel count,TAAR1 antag conf,Ga16 nonsel ag,TAAR1 ag count
CCc1ccc(N2C=C(C(=O)OC)C(c3cccc4ccccc34)C(C#N)=C2N)cc1 (stereo unspecified),-16.1,3.0,11.5,10.0,0.8,.,.,.,.
CC(C(=O)Nc1nc(-c2ccc(F)c(F)c2)cs1)N1C(=O)C2CC=CCC2C1=O (stereo unspecified),20.4,-12.1,19.1,30.2,77.6*,45.3*,60.5*,11.2,8.7
COc1cc(C(=O)N/N=C/c2ccc(OC(=O)c3cccc(C)c3)cc2)ccc1O,9.5,-10.5,15.2,12.2,79.5*,39.5*,62.5*,12.6*,30.0
COc1ccc(CC(=O)Nc2nc(-c3cc(OC)ccc3OC)cs2)cc1,-16.1,-15.9,11.8,8.8,55.5*,22.4*,34.4,6.7,2.1
COc1cccc(NC(=O)C2(C)CCN2C(=O)CC2CC2)c1 (stereo unspecified),-21.4,14.5,0.9,0.7,-2.5,.,.,.,.
O=C(Nc1cccc(S(=O)(=O)C(F)F)c1)c1ccc(S(=O)(=O)N2CCCCC2)cc1,-11.4,-13.5,15.4,20.4,63.5*,35.3*,36.6,9.2,3.8
O=C(NCc1ccccc1)[C@@H]1CCCN1C(=O)[C@H]1CCCN1C(=O)c1ccccc1Cl,.,.,2.5,.,-13.1,.,.,.,.
COc1ccccc1CCn1cnc(-c2cccc(F)c2)c1CC(C)C,.,.,18.6,.,50.7*,34.9*,66.7*,15.9*,54.8*
COc1ccc(CC(=O)Nc2cccc(-c3nnc(-c4ccc(C)cc4)o3)c2)cc1OC,1.9,-10.1,23.9,5.8,82.0*,52.6*,69.1*,17.2*,15.2
Cc1nc(-c2ccc(S(=O)(=O)Oc3ccccc3Cl)s2)cs1,-2.8,-20.0,8.7,4.8,78.7*,28.1*,49.1*,2.3,3.2
COc1ccc(N2CCN(c3nc(Cl)nc(Nc4ccc(F)cc4)n3)CC2)cc1,4.8,5.8,1.7,2.0,78.4*,27.0*,50.9*,9.8,16.7
O=C(NCc1ccccc1)C(c1ccc(F)cc1)N(Cc1cccs1)C(=O)c1cnccn1 (stereo unspecified),1.5,-0.6,15.7,13.4,52.1*,31.4*,48.0,7.3,9.1
O=C(Cc1cccs1)Nc1nnc(Cc2ccccc2)s1,9.8,-0.5,19.0,-0.2,11.4,.,.,.,.
COC(=O)c1cc(C)sc1NC(=O)CN1CCN(C(=O)c2ccco2)CC1,-1.7,3.5,5.6,3.4,-11.8,.,.,.,.
O=C(Nc1ccc(C(=O)O)cc1)/C(=C\C=C\c1ccccc1)NC(=O)c1ccccc1Cl,0.1,2.2,2.7,0.8,58.2*,22.6*,29.6,6.2,6.4
O=C(COc1ccc(Cl)cc1)Nc1ccc(N2CCN(C(=O)c3ccco3)CC2)cc1,8.3,0.0,22.8,16.2,79.7*,41.9*,45.9,12.1*,27.7
COc1ccc(NC(=O)c2cccc3c(-c4cnn(C)c4)coc23)cc1,-17.7,4.3,6.8,10.9,4.3,.,.,.,.
COC(=O)C[C@@H]1C[C@H]2c3cc(NC(=O)CC4CC4)ccc3O[C@H]2[C@@H](CO)O1,-17.2,13.8,2.7,1.7,-4.0,.,.,.,.
COc1ccc(CC(=O)Nc2cccc(-c3nnc(-c4ccccc4)o3)c2)cc1OC,-6.8,-0.6,29.0,9.2,71.4*,56.7*,72.5*,18.1*,16.7
CCOc1cc(/C=C2\SC(=Nc3ccccc3)N(c3ccccc3)C2=O)ccc1OCC(=O)O,9.8,-4.2,2.2,1.9,-12.9,.,.,.,.
CCC(C)NC(=O)C1CCN(S(=O)(=O)c2cc([N+](=O)[O-])ccc2Cl)CC1 (stereo unspecified),-7.6,-6.8,1.7,2.5,-14.6,.,.,.,.
O=C(c1ccc(Br)o1)N(Cc1ccccc1)Cc1ccccc1,1.6,-7.5,16.1,0.2,49.8*,12.5,13.7,0.7,-0.2
Cc1ccc(NC(=O)c2ccc(N3C(=O)C4CC=C(Cl)CC4C3=O)cc2)cc1 (stereo unspecified),14.4,-13.3,26.9,29.0,62.5*,23.8*,44.8,13.4*,14.5
CCOc1ccccc1N1CCN(C(=O)c2cc(S(=O)(=O)N(C)C)ccc2N2CCCC2)CC1,-4.0,-3.5,18.9,20.3,56.8*,19.5,46.9,9.4,9.5
Cn1cccc1/C=N/n1c(-c2ccccc2)n[nH]c1=S,0.4,-5.5,-2.4,-1.6,-9.5,.,.,.,.
SMILES,M4 antag,CHRM4 PAM,TAAR1 ag,CHRM4 agonist,TAAR1 antag,TAAR1 nonsel count,TAAR1 antag conf,Ga16 nonsel ag,TAAR1 ag count
Oc1c(N=NC(=S)Nc2ccccc2F)c2ccccc2n1Cc1ccccc1F,3.5,-3.4,7.4,0.3,54.4*,-2.4,29.7,4.5,4.4
CC1=CC(=O)Nc2ccccc2S1,-5.9,5.2,0.3,0.8,-35.0,.,.,.,.
CCCc1c(-c2ccc(OC)cc2)ncn1CCc1ccccc1OC,.,.,14.6,.,27.0,.,.,.,.
Cc1cc(C)c2c(=O)n(CC(=O)N3CCN(c4ccccc4)CC3)ccc2n1,-17.7,9.2,2.8,2.3,5.8,.,.,.,.
O=[N+]([O-])c1ccc2c(c1)CCCO[C@]21O[C@H](CCO)C[C@H](O)[C@H]1O,.,.,-0.1,.,-6.2,.,.,.,.
CC(C)[C@H](NC(=O)c1ccccc1)C(=O)OCC(=O)/C=C1/N(C)c2ccccc2C1(C)C,6.7,-11.7,11.4,13.4,71.5*,40.8*,55.4*,9.0,4.4
COc1cc2cc(CN(Cc3nnnn3Cc3ccco3)C3CCCCC3)c(=O)[nH]c2cc1OC,-2.1,14.2,9.0,0.4,4.3,.,.,.,.
